Experimental data gathered from unrelated publications.
Each line is one published result; the experiments were not run side by side.
Target: Mitogen-activated protein kinase 6 (MAPK6, Homo sapiens, UniProt Q16659)

For COc1cnc(Nc2cccc(S(N)(=O)=O)c2)nc1N1CCN(c2ccccc2)CC1, the remaining binding was 100% (binding; competition with immobilised ligand; 1 µM).
C[C@@]1(Cc2ccc(C#N)cc2)C(=O)N(c2cc(Cl)cc(Cl)c2)c2ncc(C(=O)NC3(c4nc(C5CCC5)no4)CC3)n21 has a remaining binding of 100% (cell-free assay; competition with immobilised ligand; 1 µM).
C[C@@H](c1ccc(-n2cnc3c(N)ncnc32)cc1)N1CCc2nn(C)c(Cc3ccccc3)c2C1=O has a remaining binding of 93% (binding; competition with immobilised ligand; 0.1 µM).
The remaining binding of N[C@@H]1CCN(c2nccc(-c3cnn4ncccc34)n2)C1 is reported as 100% (binding; 1 µM).
O=C(c1ccc(Nc2nccc(-c3cc4ccccc4s3)n2)cc1)N1CCC(N2CCCC2)CC1 has a remaining binding of 11% (binding; competition with immobilised ligand; 1 µM).
With CN(C)c1ncnc(-c2ccc3nc(Nc4cc(CN5CCN(C(=O)CC(F)(F)F)CC5)ccn4)[nH]c3c2)c1Cl the remaining binding was 100% (cell-free assay; competition with immobilised ligand; 1 µM).
For O=C(NCCCN1CCOCC1)c1ccc(Nc2ncc(Cl)c(-c3ccc(Cl)s3)n2)cc1, the remaining binding was 0.05% (binding; competition with immobilised ligand; 1 µM).
With Cc1cnn2ncc(-c3ccnc(N(C)C)n3)c2c1 the remaining binding was 98% (binding; 1 µM).
The remaining binding of O=C(Nc1c[nH]nc1C(=O)NC1CCNCC1)c1cc(F)cc(F)c1 is reported as 89% (binding; competition with immobilised ligand; 1 µM).
With CCCOc1ccc([C@H]2[C@H](C(=O)O)[C@@H](c3ccc4c(c3)OCO4)CN2CC(=O)Nc2c(CC)cccc2CC)cc1 the remaining binding was 92% (cell-free assay; competition with immobilised ligand; 1 µM).
The remaining binding of F[C@@H]1CCN(c2nccc(-c3cnn4ncccc34)n2)C1 is reported as 74% (binding; 1 µM).
With CS(=O)(=O)N1CCCC(NC(=O)[C@H](CCC2CCCCC2)NC(=O)c2ccc(CNC(=O)c3cnc4ccccn34)cc2)C1 (stereo partly shown) the remaining binding was 96% (cell-free assay; competition with immobilised ligand; 0.1 µM).
The remaining binding of COc1ncc2cc3ccccc3nc2c1C#N is reported as 90% (cell-free assay; competition with immobilised ligand; 5 µM).
C=CC(=O)N1CCC(C(=O)NCC(=O)N2CCN(c3nc(-c4cnc(N)nc4C(F)F)nc(N4CCOCC4)n3)CC2)CC1 gave a remaining binding of 96% (binding; competition with immobilised ligand; 1 µM).
CN(C)c1nccc(-c2cnc3ncccn23)n1 has a remaining binding of 93% (binding; 1 µM).
The remaining binding of O=C(NCCCN1CCOCC1)c1ccc(Nc2nccc(-c3cc4ccccc4s3)n2)cc1 is reported as 48% (binding; competition with immobilised ligand; 1 µM).
c1cnn2ncc(-c3ccnc(N4CCC45COC5)n3)c2c1 has a remaining binding of 92% (binding; 1 µM).
For COc1cnc(Nc2cccc(S(N)(=O)=O)c2)nc1N1CCN(c2ccccc2)C(=O)C1, the remaining binding was 100% (binding; competition with immobilised ligand; 1 µM).
For CN(CCCC(F)(F)F)c1nccc(-c2cnn3ncccc23)n1, the remaining binding was 90% (binding; 1 µM).
C[C@@H](c1cccc(C#N)c1)n1cc(Cl)cc(C(N)=O)c1=N has a remaining binding of 100% (cell-free assay; competition with immobilised ligand; 1 µM).
C[C@H]1CCN(c2nccc(-c3cnn4ncccc34)n2)C1 gave a remaining binding of 83% (binding; 1 µM).
CC(=O)C1=C(C)N(c2cccc(C(F)(F)F)c2)C(=O)N[C@@H]1c1ccc(C#N)nc1 gave a remaining binding of 75.8% (cell-free assay; competition with immobilised ligand; 1 µM).
